Measurements as given in ChEMBL document CHEMBL1134684, “Phenoxypropoxybiguanides, prodrugs of DHFR-inhibiting diaminotriazine antimalarials” (J Med Chem, 2001).
≈ marks a conversion by molar mass, not a printed value.

Experiments:
Mus musculus [1] = species: Mus musculus; experiment: Dose needed to increase the 100% survival of treated animals (mouse), to twice the number of days; format: ADME, organism-based; details: in vivo
[2] = In vivo antimalarial activity against Plasmodium berghei in mice (Mus musculus) after 6 days; format: functional; details: 144 h
In short: (§1)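 Male or female CD-1 mice (4-5 weeks, 20-25 g) infected ip on day 0 with 5 × 10⁴ P. berghei KBG-173 parasitized erythrocytes. Oral doses in 0.5% hydroxyethylcellulose/0.1% Tween-80, given bid 6 h apart on days 3, 4 and 5, computed as free base. Giemsa-stained tail-blood smears on day 6 give % infected RBC. ED90 is the dose reducing parasitemia to 10% of untreated infected controls.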

Mus musculus [3] = species: Mus musculus; experiment: Dose required for 100%, 31 day survival of Plasmodium berghei inoculated mice (Mus musculus).; format: ADME, organism-based; details: in vivo, 744 h
In short: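 Same mouse P. berghei KBG-173 model, with ip infection on day 0 and oral bid treatment on days 3, 4 and 5. The experiment runs 31 days. The complete survival dose is the dose at which all animals are alive on day 31.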

Plasmodium falciparum [4] = experiment: In vitro antimalarial activity against Plasmodium falciparum K1; format: functional
In short: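 K1 parasites synchronized with 5% sorbitol. Drugs in methanol or DMSO, 2-fold serially diluted. Cultures at 2% hematocrit and 0.5% parasitemia (>95% rings) in 10% human serum under 5% O₂/5% CO₂/90% N₂ at 37.5 °C for 24-30 h. Romanowsky-stained thick films scored. MIC is the lowest concentration preventing >90% maturation to normal schizonts.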

Plasmodium falciparum [5] = experiment: In vitro antimalarial activity against Plasmodium falciparum W2; format: functional, organism-based
In short: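 Chloroquine-, quinine-, sulfadoxine- and pyrimethamine-resistant Indochina W-2 clone tested in a semiautomated microdilution assay. Graded drug concentrations incubated 66 h in medium with physiological folic acid. Read-out is inhibition of radiolabeled hypoxanthine incorporation.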

Mus musculus [6] = species: Mus musculus; experiment: Dose required by the animals(mouse) to survive after 31 days; format: ADME, organism-based; details: in vivo, 744 h
In short: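 P. berghei KBG-173 in male or female CD-1 mice (4-5 weeks, 20-25 g), infected ip on day 0 with 5 × 10⁴ parasitized erythrocytes. Oral doses in 0.5% hydroxyethylcellulose/0.1% Tween-80 (10 mL/kg, free base), bid 6 h apart on days 3-5. Experiment run 31 days; complete survival dose = dose at which all animals survive to day 31.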

Mus musculus [7] = experiment: Compound was tested in vivo for antimalarial activity against Plasmodium berghei in mice (Mus musculus) after 6 days of administration (ED90 is the dose necessary to reduce the percentage of infected cells to 10% of the level found in the infected untreated controls); format: functional; details: 144 h; in short: as §1

IC90 (Plasmodium falciparum [4]) [ng/mL] | IC50 (Plasmodium falciparum [5]) [ng/mL] | Structure (SMILES) | ED (Mus musculus [1]) [mg/kg] | ED90 [2] [mg/kg] | Dose (Mus musculus [3]) [mg/kg] | also measured
– | – | Cc1cc(OCCCON/C(N)=N/C(N)=N/C(C)C)ccc1C(C)C.Cl | 128 | < 128 | – | –
– | – | COc1ccc(OCCCO/N=C(N)/N=C(\N)NC(C)C)cc1.Cl | > 128 | > 128 | – | –
– | – | CC(C)/N=C(N)/N=C(\N)NOCCCOc1ccccc1.Cl | 165 | 124 | 540 | –
152 (≈ 604 nM) | > 0.5 | CC1(C)N=C(N)N=C(N)N1c1ccc(Cl)cc1 [CYCLOGUANIL] | – | – | – | –
0.32 | 0.0299 | CC1(C)N=C(N)N=C(N)N1OCCCOc1ccc([N+](=O)[O-])cc1.Cl | – | – | – | –
– | – | Cc1ccc(OCCCON/C(N)=N/C(N)=N/C(C)C)cc1.Cl | 265 | 113 | 445 | –
2.5 | 0.0299 | CC1(C)N=C(N)N=C(N)N1OCCCOc1cccc(C(F)(F)F)c1.Cl | – | – | – | –
0.37 | 0.0416 | Cc1cccc(OCCCON2C(N)=NC(N)=NC2(C)C)c1.Cl | – | – | – | –
0.63 | 0.0301 | CC1(C)N=C(N)N=C(N)N1OCCCOc1cc(F)cc(F)c1F.Cl | – | – | – | –
40 (≈ 105 nM) | 0.278 (≈ 0.73 nM) | CC1(C)N=C(N)N=C(N)N1OCCOc1cc(Cl)c(Cl)cc1Cl | – | – | – | –
– | – | CC(C)/N=C(N)/N=C(\N)NOCCCSc1ccc(Cl)cc1 | 112 | 73 | 182 | –
– | – | Cc1ccc(OCCCON/C(N)=N/C(N)=N/C(C)C)c(C)c1.Cl | 170 | 120 | 235 | –
– | – | CCN(CC)CCCC(C)Nc1ccnc2cc(Cl)ccc12 (centres undefined) [CHLOROQUINE] | – | – | – | Complete survival dose (Mus musculus [6]): 256 mg/kg; ED90 (Mus musculus [7]): 3 mg/kg
– | – | Cc1ccc(OCCCON/C(N)=N/C(N)=N/C(C)C)cc1C.Cl | > 128 | > 128 | – | –
2.08 (≈ 6.08 nM) | 0.0288 (≈ 0.0842 nM) | CC1(C)N=C(N)N=C(N)N1OCCCSc1ccc(Cl)cc1 | – | – | – | –
0.38 | 0.0332 | CC1(C)N=C(N)N=C(N)N1OCCCOc1ccc(F)c(F)c1.Cl | – | – | – | –
– | – | CC(C)/N=C(N)/N=C(\N)NOCCCOc1cc(F)c(F)cc1F.Cl | 71 | 18 | 128 | –
– | – | N=C(NOCCCOc1cc(Cl)c(Cl)cc1Cl)NC(=N)NC1CCCCC1 | 275 | > 256 | 470 | –
– | – | CC(C)NC(=N)NC(=N)NOCCCOc1ccc(Cl)cc1 | 26 | < 16 | 79 | –
1.67 (≈ 4.64 nM) | 0.0379 (≈ 0.105 nM) | CC1(C)NC(N)=NC(=N)N1OCCCOc1ccc(Cl)cc1Cl | – | – | – | –
– | – | CC(C)/N=C(N)/N=C(\N)NOCCCOc1ccc(F)cc1 | 30 | < 16 | 90 | –
– | – | CC(C)/N=C(N)/N=C(\N)NOCCCOc1cccc(C(F)(F)F)c1.Cl | 73 | 27 | 140 | –
66.7 (≈ 153 nM) | 0.113 (≈ 0.26 nM) | N=C1N=C(N)NC2(CCCCC2)N1OCCCOc1cc(Cl)c(Cl)cc1Cl | – | – | – | –
– | – | CC(C)/N=C(N)/N=C(\N)NOCc1ccc(Cl)c(Cl)c1 | 22 | < 8 | 32 | –
– | – | CC(C)/N=C(N)/N=C(\N)NOCCCSc1ccc(F)cc1.Cl | 109 | 70 | 183 | –
1.43 (≈ 3.62 nM) | 0.047 (≈ 0.119 nM) | CC1(C)N=C(N)N=C(N)N1OCCCOc1cc(Cl)c(Cl)cc1Cl | – | – | – | –
11.7 | 0.0719 | Cc1cc(OCCCON2C(N)=NC(N)=NC2(C)C)ccc1C(C)C.Cl | – | – | – | –

IC90 (Plasmodium falciparum [4]) [ng/mL] | IC50 (Plasmodium falciparum [5]) [ng/mL] | Structure (SMILES) | ED (Mus musculus [1]) [mg/kg] | ED90 [2] [mg/kg] | Dose (Mus musculus [3]) [mg/kg] | also measured
– | – | Cc1cccc(OCCCON/C(N)=N/C(N)=N/C(C)C)c1.Cl | > 128 | > 128 | – | –
– | – | CC(C)/N=C(N)/N=C(\N)NOCCCOc1ccc(Br)cc1 | 64 | < 32 | 135 | –
0.94 | 0.032 | CC1(C)N=C(N)N=C(N)N1OCCCOc1cc(F)c(F)cc1F.Cl | – | – | – | –
0.63 (≈ 1.93 nM) | – | CC1(C)N=C(N)N=C(N)N1OCCCOc1ccc(Cl)cc1 | – | – | – | –
1.56 | 0.0333 | CC1(C)N=C(N)N=C(N)N1OCCCOc1ccc2ccccc2c1.Cl | – | – | – | –
– | – | CC(C)/N=C(N)/N=C(\N)NOCCCOc1cccc2ccccc12.Cl | 185 | > 256 | 495 | –
1.25 | 0.0222 | CC1(C)N=C(N)N=C(N)N1OCCCSc1ccc(F)cc1.Cl | – | – | – | –
– | – | CC(C)/N=C(N)/N=C(\N)NOCCCSc1cc(Cl)ccc1Cl | > 128 | < 128 | – | –
– | – | Cc1ccc(SCCCON/C(N)=N/C(N)=N/C(C)C)cc1.Cl | 117 | 92 | 265 | –
1.25 | 0.211 | COc1cc(OCCCON2C(N)=NC(N)=NC2(C)C)cc(OC)c1OC.Cl | – | – | – | –
0.32 | 0.0342 | COc1ccc(OCCCON2C(N)=NC(N)=NC2(C)C)cc1.Cl | – | – | – | –
0.4 | – | CC1(C)N=C(N)N=C(N)N1OCCCOc1ccc(Br)cc1.Cl | – | – | – | –
– | – | CC(C)/N=C(N)/N=C(\N)NOCCCOc1ccc(Cl)cc1Cl | 28 | 17 | 64 | –
– | – | CC(C)/N=C(N)/N=C(\N)NOCCCOc1ccc(C(C)(C)C)cc1.Cl | 460 | > 128 | 1480 | –
– | – | Cc1cc(C)c(C)c(OCCCON/C(N)=N/C(N)=N/C(C)C)c1.Cl | > 128 | < 128 | – | –
– | – | CC(C)/N=C(N)/N=C(\N)NOCCCOc1ccc(F)cc1F.Cl | > 128 | > 128 | – | –
0.63 | – | CC1(C)N=C(N)N=C(N)N1OCCCOc1ccc(F)cc1.Cl | – | – | – | –
– | – | CC(C)/N=C(N)/N=C(\N)NOCCCOc1ccc(F)c(F)c1.Cl | 27 | < 16 | 77 | –
– | – | CC(C)NC(=N)NC(=N)NOCCCOc1cc(Cl)c(Cl)cc1Cl | 30 | < 16 | 76 | –
– | – | CC(C)/N=C(N)/N=C(\N)NOCCCOc1ccc2ccccc2c1.Cl | < 128 | < 128 | – | –
40 | 0.184 | CC1(C)N=C(N)N=C(N)N1OCCc1cccc(C(F)(F)F)c1.Cl | – | – | – | –
– | – | CC(C)NC(=N)NC(=N)NOCCCOc1ccc(Cl)c(Cl)c1 | 16 | < 16 | 33 | –
– | – | CC(C)/N=C(N)/N=C(\N)NOCCCOc1cc(F)cc(F)c1F.Cl | 107 | 74 | 180 | –
2.08 (≈ 5.53 nM) | 0.0254 (≈ 0.0675 nM) | CC1(C)N=C(N)N=C(N)N1OCCCSc1cc(Cl)ccc1Cl | – | – | – | –
– | – | CCc1ccc(OCCCO/N=C(N)/N=C(\N)NC(C)C)cc1.Cl | 158 | 96 | 505 | –
> 640 | > 0.5 | CCCCCCCCCC1N=C(N)N=C(N)N1OCCCOc1cc(Cl)c(Cl)cc1Cl (centres undefined) | – | – | – | –
0.42 | 0.0285 | CC1(C)N=C(N)N=C(N)N1OCCCOc1ccc(F)cc1F.Cl | – | – | – | –

Structure (SMILES) | IC90 (Plasmodium falciparum [4]) [ng/mL] | IC50 (Plasmodium falciparum [5]) [ng/mL] | ED (Mus musculus [1]) [mg/kg] | ED90 [2] [mg/kg] | Dose (Mus musculus [3]) [mg/kg] | also measured
CCc1nc(N)nc(N)c1-c1ccc(Cl)cc1 [PYRIMETHAMINE] | 1740 (≈ 7020 nM) | – | – | – | – | Complete survival dose (Mus musculus [6]): 400 mg/kg; ED90 (Mus musculus [7]): 1.2 mg/kg
